Screens (PubChem BioAssay)
5HT1a antag – blocks the human serotonin 5-HT1a receptor | P08908 | CHO 5-HT1a Ga15 NFAT-bla reporter, antagonist mode | inhibition, % at 10 µM | actives 0.68% (n = 62,000);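 active means inhibition above the mean of all tested compounds plus 3 SD, cut at about 43% in these data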;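 further: receptor stimulated by 5-CT agonist at 100 nM near EC80; beta-lactamase reporter measured by ratiometric fluorescence of a cleavable substrate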
Target sequence (P08908 whole entry, looked up): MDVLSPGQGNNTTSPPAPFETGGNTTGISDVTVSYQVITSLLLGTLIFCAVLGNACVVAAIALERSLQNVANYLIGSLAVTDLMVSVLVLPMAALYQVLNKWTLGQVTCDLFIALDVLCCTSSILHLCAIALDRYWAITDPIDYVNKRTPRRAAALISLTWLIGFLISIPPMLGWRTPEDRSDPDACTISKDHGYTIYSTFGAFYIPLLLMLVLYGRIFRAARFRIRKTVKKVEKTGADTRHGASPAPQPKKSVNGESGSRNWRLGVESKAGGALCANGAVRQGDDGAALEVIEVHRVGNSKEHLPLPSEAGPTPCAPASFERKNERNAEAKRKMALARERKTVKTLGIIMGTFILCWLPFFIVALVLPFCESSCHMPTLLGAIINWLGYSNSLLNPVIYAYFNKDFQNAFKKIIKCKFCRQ
5HT1E antag – blocks the human 5-HT1E serotonin receptor; P28566; inhibition, % at 6 µM; CHO 5-HT1E Ga15 NFAT-bla reporter, FRET, antagonist; actives 0.99% (n = 65,000); AID 571;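 active means inhibition above a set limit, the mean inhibition across every tested compound plus 3 SD, cut at about 29% in these data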;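 further: signal is the 460 over 535 nm emission ratio of beta-lactamase substrate; 0% = agonist plus DMSO wells and 100% = wells without agonist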
HEK293 NFkB inh – lowers PMA/ionomycin-induced NF-kB signal in HEK293 cells; inhibition, % at 3 µM; HEK-293 NF-kB luciferase reporter, luminescence; actives 0.21% (n = 62,000);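 active means inhibition above the mean of all tested compounds plus 3 SD, cut at about 40% in these data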;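 further: 0% = stimulated DMSO wells and 100% = 10 µM reference inhibitor 5653914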
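System – HEK-293 cells with stable firefly luciferase reporter driven by four HIV NF-kB elements · Doses – one dose, 3 µM · Schedule – 1 h compound pre-incubation, 16 h PMA/ionomycin at 37 °C · Technique – luminescence from luciferase substrate reagent · Measure – percent inhibition normalized per plate to DMSO and reference-inhibitor controls · Replicates – tested once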
5HT1E ag – agonists of human 5-HT1E serotonin receptor; P28566; AID 574; activation, % at 6 µM; CHO 5-HT1E Ga15 NFAT-bla reporter, FRET; 0% DMSO wells, 100% control agonist wells; actives 0.69% (n = 65,000);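 active means activation above a set limit, the screen-wide mean activation plus 3 SD, cut at about 8.5% in these data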;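 further: 100% = positive control agonist at 1 µM giving full maximal response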
HTR1A agonist – agonists of human 5-HT1a serotonin receptor | P08908 | CHO 5-HT1a Ga15 NFAT-bla reporter, FRET ratio; 0% basal, 100% maximal reference agonist | activation, % at 10 µM | actives 0.56% (n = 65,000) | AID 567;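 active means activation above the screen-wide mean activation plus 3 SD, cut at about 19% in these data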;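 further: 0% = DMSO wells and 100% = 5-CT at EC100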
* hit, by the source's call; x = no result shown. A selection: hits, their analogues and other compounds. The true share with any hit is near 2.6%.

SMILES	5HT1a antag	5HT1E antag	HEK293 NFkB inh	5HT1E ag	HTR1A agonist
O=C1c2ccccc2C(=O)N1c1ccc(S(=O)(=O)N2CCN(c3ccccc3)CC2)cc1	0	-3	3	-1	2
Cc1cccc(N2CCN(C(=O)COc3cc(=O)n(C)c4ccccc34)CC2)c1C	-13	0	4	13*	-2
c1ccc2c(CC3=NCCN3)cccc2c1	x	-19	x	9.2*	4
COc1ccc(-c2nc(C#N)c(NCc3ccc(F)cc3)o2)cc1OC	3	30*	21	1	0
CC1=C(C(=O)OC2CCCCCCC2)C(c2ccc(O)cc2)NC(=O)N1 (configuration not stated)	26	29*	22	0	-3
CC(C)C(=O)Nc1cccc(C(=O)Nc2nccs2)c1	-2	2	7	-1	-1
Cc1cc(C(C)(C)C)c(O)c(C)c1CC1=NCCN1	x	4	x	76*	81*
CCc1nnc(NC(=O)CCC(=O)N2CCN(CCOc3ccc(C)cc3)CC2)s1	-10	-9	6	0	1
Cc1ccccc1Cn1cc(S(=O)(=O)CC(=O)Nc2nccs2)c2ccccc21	24	0	14	0	0
c1ccc(C2=Nn3c(nnc3-c3cc(-c4ccccc4)n[nH]3)SC2)cc1	-14	20	-4	2	-2
CCOC(=O)c1c(C)[nH]c(C(=O)OC/C(O)=C(\C#N)c2nc3ccccc3[nH]2)c1C	6	49*	-3	3	0
COc1ccc(OC)c(NS(=O)(=O)c2cccs2)c1	5	3	15	0	-5
O=C(O)c1cc(Cl)c2ccccc2c1O	1	10	7	0	2
CN1CCCc2cc3c(C(F)(F)F)cc(=O)oc3nc21	19	41*	13	2	5
CCOc1cccc(-c2nnc3n2N=C(c2cc(OC)ccc2OC)CS3)c1	31	61*	30	0	1
CCOC(=O)c1c(-c2ccc(C)o2)csc1NC(=O)COC(=O)c1cccs1	50*	1	1	1	2
COC(=O)c1ccc(NC(=O)NS(=O)(=O)c2ccc(C)cc2)cc1	-3	3	17	0	1
Cc1noc(C)c1COC(=O)CCN1c2ccccc2Sc2ccccc21	13	-5	12	-1	-3
O=C(Nc1ccccc1C(F)(F)F)N1CCCCCC1	-3	5	20	0	-2
Cn1c(C(=O)N(Cc2ccccc2)Cc2cccs2)cc2sccc21	43*	9	4	0	0
COc1ccc(CC(C)N2CCN(Cc3ccccc3)CC2)c(OC)c1 (configuration not stated)	92*	5	13	-1	-1
CCCCOc1ccccc1C1CC(=O)NC2=C1C(=O)CCC2 (configuration not stated)	16	29*	18	2	-2
Cc1cc(-n2c(C)cc(C(=O)CSc3ncnc4ccccc34)c2C)no1	16	-2	40*	1	2
CCOc1ccc(NC(=O)CCN2CCN(S(=O)(=O)c3cc(Cl)ccc3OC)CC2)cc1	-10	9	8	-1	-1
COc1ccc(C(c2c(O)ccc3ccccc23)N2CCOCC2)c(OC)c1 (configuration not stated)	107*	16	-14	-1	-7
SMILES	5HT1a antag	5HT1E antag	HEK293 NFkB inh	5HT1E ag	HTR1A agonist
Cc1cc(=O)oc(C)c1C(=O)NCCNC(=O)c1c(C)cc(=O)oc1C	x	-11	x	39*	-1
CCOC(=O)CSC1=C(C#N)C(c2ccc(C)o2)CC(=O)N1 (configuration not stated)	34	43*	39	0	-3
OCCCc1nc2n(n1)C(c1cccs1)C=C(c1ccccc1)N2 (configuration not stated)	7	17	4	2	2
O=S(=O)(Nc1cccnc1)c1ccc(Cl)c(C(F)(F)F)c1	-4	0	6	0	-1
O=C(Cc1cccs1)Nc1nc2c(s1)CCCC2	-7	5	46*	0	-1
CC(C)CCNC(=O)Cn1c(=O)oc2cc(S(=O)(=O)N3CCc4ccccc43)ccc21	30	35*	11	-1	1
Cc1cc(C)n(-c2nncn2NC(=O)c2ccc(Cl)cc2O)n1	1	-2	2	0	-1
O=C1CN(C(=O)c2ccc(Br)o2)C(c2ccc(F)cc2)c2cc(F)ccc2N1 (configuration not stated)	6	-10	12	0	2
Cc1ccc(-c2cc(C(F)F)n3ncc(C(=O)N4CCN5CCCC5C4)c3n2)cc1 (configuration not stated)	-4	-6	10	4	0
COCCCNC(=O)c1ccc(CS(=O)(=O)c2ccc(OC)cc2)o1	10	31*	10	-1	0
Clc1ccc(Cn2ncc3c(NCc4ccco4)ncnc32)c(Cl)c1	32	39*	18	0	-1
COC(=O)CN(c1ccc(F)cc1)S(=O)(=O)c1ccc2c(c1)OCCO2	3	11	12	-1	-1
CCOC(=O)c1c(-c2ccc(C)o2)csc1N	10	-12	3	0	-5
C/C=C(\C)CN1CCN(c2ccccc2F)CC1	0	-6	12	8	2
O=C(c1cc2ccccc2o1)N1CCN(c2ccccc2Cl)CC1	-3	1	13	0	0
CC(C)(C)C(=O)c1sc(Nc2ccccc2)nc1N	12	-6	-48	0	-2
CCC(c1nnnn1Cc1ccc(F)cc1)N(CCCO)Cc1cc2cc3c(cc2[nH]c1=O)OCO3 (configuration not stated)	16	21	2	-1	-2
Cc1cc(=O)oc(C)c1C(=O)NCCCN1CCN(c2ccccc2F)CC1	77*	24	18	28*	1
Cc1ccc(S(=O)(=O)N2c3ccc(S(N)(=O)=O)cc3CC2C)cc1 (configuration not stated)	7	14	8	-1	86*
Oc1c(C(c2ccco2)N2CCN(C(c3ccccc3)c3ccccc3)CC2)sc2ncnn12 (configuration not stated)	31	-9	15	-1	-8
OC1(c2ccccc2)C/C(=N\n2cnnc2)C=C1c1ccccc1 (configuration not stated)	-12	-11	3	-1	-4
CCCCN(CC)CCCNC(=O)c1cc2c(=O)n(C)c3ccccc3c2n1C	-3	-2	11	17*	-2
CC(C)CC(c1nnnn1CC1CCCO1)N1CCN(c2cccc(Cl)c2)CC1 (configuration not stated)	23	4	7	4	-1
O=C(CCS(=O)(=O)c1ccc(Cl)cc1)OCC(=O)N1CCCCC1	-3	-2	12	0	0
